In ChEMBL document CHEMBL3091303, “1,3-Dialkyl-substituted tetrahydropyrimido[1,2-f]purine-2,4-diones as multiple target drugs for the potential treatment of neurodegenerative diseases” (Bioorg Med Chem, 2013):

Columns and labels:
[1] = molecular target: T1, MAO-B (amine oxidase [flavin-containing] B) (Homo sapiens, UniProt P27338); assay: Inhibition of human MAO-B at 10 uM relative to control
T1 sequence (P27338 whole entry): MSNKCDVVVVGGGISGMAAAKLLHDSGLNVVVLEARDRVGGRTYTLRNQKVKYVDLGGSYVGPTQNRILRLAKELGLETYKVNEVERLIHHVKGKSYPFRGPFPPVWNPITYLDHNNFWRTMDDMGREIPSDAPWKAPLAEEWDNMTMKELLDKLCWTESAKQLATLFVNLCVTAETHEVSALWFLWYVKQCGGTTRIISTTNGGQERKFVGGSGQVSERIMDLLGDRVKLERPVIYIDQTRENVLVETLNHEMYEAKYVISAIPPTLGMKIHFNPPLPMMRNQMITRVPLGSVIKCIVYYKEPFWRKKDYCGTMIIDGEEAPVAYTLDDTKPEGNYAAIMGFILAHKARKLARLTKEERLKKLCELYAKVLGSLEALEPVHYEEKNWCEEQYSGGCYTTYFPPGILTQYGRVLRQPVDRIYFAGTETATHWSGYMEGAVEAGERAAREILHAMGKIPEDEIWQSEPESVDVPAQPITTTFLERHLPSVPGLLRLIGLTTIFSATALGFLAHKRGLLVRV
Method in brief: (§1)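 Human MAO-A and MAO-B inhibition, screened first at a test concentration of 10 µM.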

[2] = molecular target: T2, Amine oxidase [flavin-containing] B (Homo sapiens, UniProt P27338); assay: Inhibition of human MAO-B
T2 sequence (P27338 whole entry): T1 sequence (P27338 whole entry)

[3] = molecular target: T3, Adenosine receptor A3 (Homo sapiens) (UniProt P0DMS8); assay: Displacement of [3H]PSB-11 from human adenosine A3 receptor expressed in CHO cells relative to control; format: cell-based; design: concentration or dose not given beside the values; conditions: concentration not given here
T3 sequence (whole entry): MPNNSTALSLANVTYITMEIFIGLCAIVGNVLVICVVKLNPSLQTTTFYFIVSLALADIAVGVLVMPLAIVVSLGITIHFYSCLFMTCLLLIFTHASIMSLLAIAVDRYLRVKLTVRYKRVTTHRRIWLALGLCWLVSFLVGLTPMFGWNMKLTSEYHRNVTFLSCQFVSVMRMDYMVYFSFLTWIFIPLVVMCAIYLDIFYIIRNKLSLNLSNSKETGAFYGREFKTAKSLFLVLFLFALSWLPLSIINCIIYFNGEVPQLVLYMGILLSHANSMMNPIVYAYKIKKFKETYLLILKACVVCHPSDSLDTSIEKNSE

Adenosine receptor A3 = molecular target: T4, Adenosine receptor A3 (Homo sapiens, UniProt P0DMS8); assay: Displacement of [3H]PSB-11 from human adenosine A3 receptor expressed in CHO cells; format: cell-based
T4 sequence (P0DMS8 whole entry): T3 sequence (whole entry)

[4] = molecular target: T5, Adenosine receptor A2b (Homo sapiens) (UniProt P29275); assay: Displacement of [3H]PSB-603 from human adenosine A2B receptor relative to control; design: concentration or dose not given beside the values; conditions: concentration not given here
T5 sequence (whole entry): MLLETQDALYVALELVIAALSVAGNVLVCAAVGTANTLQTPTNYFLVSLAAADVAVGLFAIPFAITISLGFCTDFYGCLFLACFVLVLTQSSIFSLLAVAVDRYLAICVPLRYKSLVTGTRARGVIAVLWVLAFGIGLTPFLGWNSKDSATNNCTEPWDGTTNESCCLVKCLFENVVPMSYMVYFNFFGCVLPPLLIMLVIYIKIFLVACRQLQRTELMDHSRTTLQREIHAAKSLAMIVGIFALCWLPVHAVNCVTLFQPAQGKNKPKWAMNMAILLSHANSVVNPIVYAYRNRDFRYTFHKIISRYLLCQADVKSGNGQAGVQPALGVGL

Adenosine receptor A2a [5] = molecular target: Adenosine receptor A2a (Rattus norvegicus, UniProt P30543); assay: Displacement of [3H]MSX-2 from adenosine A2A receptor in rat brain striatum; format: tissue-based
Adenosine receptor A2b = molecular target: T6, Adenosine receptor A2b (Homo sapiens, UniProt P29275); assay: Displacement of [3H]PSB-603 from human adenosine A2B receptor
T6 sequence (P29275 whole entry): T5 sequence (whole entry)

Adenosine receptor A1 [6] = molecular target: T7, Adenosine receptor A1 (Homo sapiens, UniProt P30542); assay: Displacement of [3H]CCPA from human adenosine A1 receptor expressed in CHO cells; format: cell-based
T7 sequence (P30542 whole entry): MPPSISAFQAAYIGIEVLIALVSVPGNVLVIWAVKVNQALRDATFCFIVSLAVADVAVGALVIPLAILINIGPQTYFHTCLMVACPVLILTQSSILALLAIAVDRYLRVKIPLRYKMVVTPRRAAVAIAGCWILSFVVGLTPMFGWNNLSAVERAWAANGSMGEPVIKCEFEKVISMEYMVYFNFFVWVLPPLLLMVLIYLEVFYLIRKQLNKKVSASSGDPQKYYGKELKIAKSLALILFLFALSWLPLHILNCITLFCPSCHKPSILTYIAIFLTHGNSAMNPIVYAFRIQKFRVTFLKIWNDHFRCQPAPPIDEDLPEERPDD
Method in brief: (§2)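 Radioligand binding to human receptors recombinantly expressed in Chinese hamster ovary (CHO) cells. Results are Ki, or % inhibition of radioligand binding at the indicated concentration.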

Adenosine receptor A1 [7] = molecular target: T8, Adenosine receptor A1 (Rattus norvegicus, UniProt P25099); assay: Displacement of [3H]CCPA from adenosine A1 receptor in rat brain cortex; format: tissue-based
T8 sequence (P25099 whole entry): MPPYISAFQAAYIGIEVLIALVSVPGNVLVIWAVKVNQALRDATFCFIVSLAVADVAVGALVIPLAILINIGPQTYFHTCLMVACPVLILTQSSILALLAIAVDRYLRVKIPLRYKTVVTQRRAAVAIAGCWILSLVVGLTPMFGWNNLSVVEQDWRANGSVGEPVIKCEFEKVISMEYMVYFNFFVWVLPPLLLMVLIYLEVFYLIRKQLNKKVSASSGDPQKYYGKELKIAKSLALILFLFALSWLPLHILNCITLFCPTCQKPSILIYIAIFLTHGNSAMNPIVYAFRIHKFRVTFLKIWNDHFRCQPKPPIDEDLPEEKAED
Method in brief: (§3)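 Radioligand binding to rat A1 receptors in rat brain cortical membrane preparations. Values are given as Ki, or as % inhibition of radioligand binding at the indicated concentration.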

Adenosine receptor A2a [8] = molecular target: Adenosine receptor A2a (Homo sapiens, UniProt P29274); assay: Displacement of [3H]MSX-2 from human adenosine A2A receptor expressed in CHO cells; format: cell-based; method in brief: as §2
[9] = molecular target: T9, Amine oxidase [flavin-containing] A (Homo sapiens, UniProt P21397); assay: Inhibition of human MAO-A; method in brief: as §1
T9 sequence (P21397 whole entry): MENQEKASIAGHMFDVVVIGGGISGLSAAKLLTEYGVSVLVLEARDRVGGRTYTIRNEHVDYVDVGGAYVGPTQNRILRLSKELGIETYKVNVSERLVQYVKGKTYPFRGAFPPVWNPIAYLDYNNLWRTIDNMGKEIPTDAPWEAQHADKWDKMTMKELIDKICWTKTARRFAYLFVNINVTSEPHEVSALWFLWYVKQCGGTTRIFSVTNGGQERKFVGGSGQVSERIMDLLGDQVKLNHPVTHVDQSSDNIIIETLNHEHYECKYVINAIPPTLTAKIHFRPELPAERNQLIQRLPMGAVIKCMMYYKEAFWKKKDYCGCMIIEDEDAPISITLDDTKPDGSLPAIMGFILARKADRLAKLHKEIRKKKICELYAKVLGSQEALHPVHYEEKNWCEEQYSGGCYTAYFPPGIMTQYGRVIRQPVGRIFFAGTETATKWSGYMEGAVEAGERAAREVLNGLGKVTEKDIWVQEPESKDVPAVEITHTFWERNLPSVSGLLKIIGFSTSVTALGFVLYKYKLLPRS

[10] = molecular target: T10, MAO-A (amine oxidase [flavin-containing] A) (Homo sapiens, UniProt P21397); assay: Inhibition of human MAO-A at 10 uM relative to control; method in brief: as §1
T10 sequence (P21397 whole entry): T9 sequence (P21397 whole entry)

[11] = molecular target: T11, Adenosine receptor A1 (Rattus norvegicus) (UniProt P25099); assay: Displacement of [3H]CCPA from adenosine A1 receptor in rat brain cortex relative to control; format: tissue-based; design: concentration or dose not given beside the values; conditions: concentration not given here; method in brief: as §3
T11 sequence (whole entry): T8 sequence (P25099 whole entry)

Sequence of Adenosine receptor A2a (Rattus norvegicus, UniProt P30543) (P30543 whole entry): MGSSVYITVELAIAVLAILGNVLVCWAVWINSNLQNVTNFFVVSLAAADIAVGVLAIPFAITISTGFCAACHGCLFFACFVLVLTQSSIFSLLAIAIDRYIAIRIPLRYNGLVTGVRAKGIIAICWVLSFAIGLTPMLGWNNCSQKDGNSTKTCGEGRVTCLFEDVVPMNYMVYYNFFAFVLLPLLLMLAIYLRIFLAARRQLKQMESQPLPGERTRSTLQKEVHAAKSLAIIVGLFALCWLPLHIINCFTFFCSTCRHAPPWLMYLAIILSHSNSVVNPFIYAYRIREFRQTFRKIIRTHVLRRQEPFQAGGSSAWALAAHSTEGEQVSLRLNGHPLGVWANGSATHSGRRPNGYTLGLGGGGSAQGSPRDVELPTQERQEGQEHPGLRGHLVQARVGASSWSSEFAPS
Sequence of Adenosine receptor A2a (Homo sapiens, UniProt P29274) (P29274 whole entry): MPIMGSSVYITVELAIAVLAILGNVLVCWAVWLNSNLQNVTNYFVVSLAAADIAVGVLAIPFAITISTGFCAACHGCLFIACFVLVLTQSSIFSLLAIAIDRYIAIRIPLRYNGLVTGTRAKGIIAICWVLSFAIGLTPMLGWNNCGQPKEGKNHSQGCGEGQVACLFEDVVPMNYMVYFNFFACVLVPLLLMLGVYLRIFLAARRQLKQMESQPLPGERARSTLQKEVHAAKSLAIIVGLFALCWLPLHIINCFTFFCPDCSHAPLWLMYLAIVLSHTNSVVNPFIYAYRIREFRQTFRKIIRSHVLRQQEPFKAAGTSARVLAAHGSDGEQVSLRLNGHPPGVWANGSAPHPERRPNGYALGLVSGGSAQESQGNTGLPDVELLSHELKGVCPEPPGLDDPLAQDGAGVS

SMILES	inhibition at 10 µM [1] [%]	IC50 [2] [nM]	inhibition [3] [%]	Ki (Adenosine receptor A3) [nM]	inhibition [4] [%]	Ki (Adenosine receptor A2a [5]) [nM]	Ki (Adenosine receptor A2b) [nM]	Ki (Adenosine receptor A1 [6]) [nM]	Ki (Adenosine receptor A1 [7]) [nM]	Ki (Adenosine receptor A2a [8]) [nM]	IC50 [9] [nM]	inhibition at 10 µM [10] [%]	inhibition [11] [%]
C#CCn1c(=O)c2c(nc3n2CCCN3CCc2ccc(OC)cc2)n(C)c1=O	25	> 10000	13	> 1000	8	288	> 1000	4400	3140	508			
C#CCn1c(=O)c2c(nc3n2CCCN3CC2CCCO2)n(C)c1=O (stereo unspecified)	30	> 10000	9	> 10000	6	1430	> 1000	1150	169	1110			
C#CCn1c(=O)c2c(nc3n2CCCN3c2ccc(F)cc2)n(C)c1=O	17	> 10000	22	> 10000	7	1940	> 1000	3610	1190	2120			
C#CCn1c(=O)c2c(nc3n2CCCN3Cc2ccccc2OC)n(C)c1=O		1800		4410	16	641	> 1000	605	1060	417	> 10000	4	
CCn1c(=O)c2c(nc3n2CCCN3c2ccc(O)cc2)n(CC)c1=O	56	10000	29	> 10000	22	10900	> 1000		> 10000		> 10000	11	30
C#CCn1c(=O)c2c(nc3n2CCCN3CCc2cccs2)n(C)c1=O	17	> 10000	20	> 1000	16	710	> 1000	1410	990	317			
C#CCn1c(=O)c2c(nc3n2CCCN3CC2CCCCC2)n(C)c1=O	33	> 10000	5	> 100	-5	498	> 1000	1870	219	510			
C#CCn1c(=O)c2c(nc3n2CCCN3Cc2ccccc2)n(C)c1=O		3760	34	> 10000		533	3520	249	135	253	> 10000	5	
C#CCn1c(=O)c2c(nc3n2CCCN3C2CCC2)n(C)c1=O	19	> 10000	13	> 10000		380	3970	866	1070	231			
C#CCn1c(=O)c2c(nc3n2CCCN3CCc2ccc(O)cc2)n(C)c1=O	37	> 10000	28	> 10000	12	276	> 10000	8260	501	346			

Now from value to compound:

inhibition at 10 µM [1] [%]	IC50 [2] [nM]	inhibition [3] [%]	Ki (Adenosine receptor A3) [nM]	inhibition [4] [%]	Ki (Adenosine receptor A2a [5]) [nM]	Ki (Adenosine receptor A2b) [nM]	Ki (Adenosine receptor A1 [6]) [nM]	Ki (Adenosine receptor A1 [7]) [nM]	Ki (Adenosine receptor A2a [8]) [nM]	IC50 [9] [nM]	inhibition at 10 µM [10] [%]	inhibition [11] [%]	SMILES
26	> 10000	25	> 10000		361	17100	2360	515	311				C#CCn1c(=O)c2c(nc3n2CCCN3C2CCCCC2)n(C)c1=O
	86.9	23	> 10000	10	780	> 1000		7240	5250	> 10000	-2		Cn1c(=O)c2c(nc3n2CCCN3CCc2ccc(Cl)c(Cl)c2)n(C)c1=O
50	10000	12	> 1000	3	4700	> 1000		> 10000		> 10000	12	28	Cn1c(=O)c2c(nc3n2CCCN3c2ccc(Cl)c(Cl)c2)n(C)c1=O
	624	38	> 10000	8	515	> 1000		3030	5610	> 10000	4		Cn1c(=O)c2c(nc3n2CCCN3CCc2ccc(Cl)cc2)n(C)c1=O
	1350	43	> 10000	1	166	> 1000		1760	1350	> 10000	-4		Cn1c(=O)c2c(nc3n2CCCN3CCc2cccc(Cl)c2)n(C)c1=O
55	10000	23	> 300	-7	14000	> 300		> 1500		> 10000	4	0	Cn1c(=O)c2c(nc3n2CCCN3CC(=O)N2CCN(Cc3ccccc3)CC2)n(C)c1=O
